Reference: BindingDB's records for doi:10.1021/acs.jmedchem.7b00693 (The University of Tokyo, 2017)

molecular target: Probable G-protein coupled receptor 34 (Mus musculus, UniProt Q9R1K6); assay: Agonist activity at mouse GPR34 expressed in HEK293 cells co-transfected with AP-TGFalpha/chimeric Galphaq/i1 assessed as induction of ectodomain shedding of membrane bound AP-TGFalpha after 1 hr
Procedure, shortened: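 HEK293A cells transiently co-transfected with AP-TGFα, chimeric Gαq/i1 and GPR34 (human for line 1, mouse for line 3) or empty vector (mock). After 24 h, cells were suspended in HBSS with 5 mM HEPES pH 7.4 and preincubated 30 min with 10 μM (final) Ki16425. Compounds in HBSS with 0.01% fatty acid-free BSA were added for 1 h at 37 °C. AP activity in medium and on cells was read as OD405 with p-NPP after 1 h at room temperature.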

Sequence of Probable G-protein coupled receptor 34 (Q9R1K6 whole entry, the tested form may be a part): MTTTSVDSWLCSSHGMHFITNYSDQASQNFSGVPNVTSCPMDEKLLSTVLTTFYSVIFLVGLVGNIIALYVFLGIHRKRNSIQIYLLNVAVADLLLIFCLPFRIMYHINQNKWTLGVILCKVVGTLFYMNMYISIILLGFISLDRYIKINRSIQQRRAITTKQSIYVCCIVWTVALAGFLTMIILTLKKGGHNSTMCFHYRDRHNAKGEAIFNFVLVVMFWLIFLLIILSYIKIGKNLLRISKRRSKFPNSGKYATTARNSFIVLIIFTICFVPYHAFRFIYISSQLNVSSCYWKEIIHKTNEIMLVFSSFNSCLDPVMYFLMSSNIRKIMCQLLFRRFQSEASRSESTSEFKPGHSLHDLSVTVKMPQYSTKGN

EC50 [µM] | SMILES
> 3.16 | CC(C)(C)c1ccccc1Oc1cccc(COc2ccccc2CCC(=O)OCCCOP(=O)(O)OC[C@H](N)C(=O)O)c1
> 3.16 | N[C@@H](COP(=O)(O)OCCCOC(=O)CCc1ccccc1OCc1cccc(OCc2ccccc2)c1)C(=O)O

Second part, the molecule before the results:

SMILES | EC50 [µM]
N[C@@H](COP(=O)(O)OCCCOC(=O)CCc1ccccc1OCc1cccc(-c2ccccc2)c1)C(=O)O | > 3.16
CCCCCCCC/C=C\CCCCCCCC(=O)OCCCOP(=O)(O)OC[C@H](N)C(=O)O | > 3.16
CCCCCCOc1cccc(COc2ccccc2CCC(=O)OCCCOP(=O)(O)OC[C@H](N)C(=O)O)c1 | > 3.16
CCCCCCOCC#CCOc1ccccc1CCC(=O)OCCCOP(=O)(O)OC[C@H](N)C(=O)O | > 3.16
